Source: PubChem BioAssay
Only some compounds are listed: those with a hit (about 3.1% of all), similar ones and a draw of the others.
PAX8 reporter: inhibitors of PAX8-driven TPO luciferase reporter, primary screen, RMG-I cells, single concentration. inhibition, % at 12.6 µM. 360,000 tested, 1.2% active. SteadyGlo, 24 h;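 active = mean replicate inhibition at least 60% with every replicate also reaching 60%; inconclusive = only one of the two criteria is met; inactive = mean below 60% and not all replicates reaching 60%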;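 note: luciferase light reporting Pax8 driven TPO promoter activity; plate controls were median of neutral control wells for no effect and mitoxantrone controls for full effect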
FGF22 binding: binders of human FGF22 protein, primary screen, FGF22 synaptogenesis inhibitor project, biophysical, thermal shift, single point. Fibroblast growth factor 22 (Homo sapiens), Q9HCT0. recombinant FGF22 thermal shift, SYPRO orange fluorescence; percent of sucrose octasulfate shift, DMSO zero. activity (Tm shift, normalised), % at 9.99 µM. 340,000 tested, 1.5% active. AID 651658, 2012;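 active = mean Tm shift, scaled 0 neutral to 100 positive control, at about 1.3% or above, every replicate too, limit read from the data; inconclusive = no clear call, values can overlap the other calls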
Target sequence (Q9HCT0 whole entry, looked up): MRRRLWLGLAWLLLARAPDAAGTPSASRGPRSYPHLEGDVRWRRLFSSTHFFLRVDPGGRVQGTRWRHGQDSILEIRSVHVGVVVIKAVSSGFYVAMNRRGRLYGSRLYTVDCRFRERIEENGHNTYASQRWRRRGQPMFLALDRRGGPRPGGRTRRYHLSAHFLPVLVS
PGC1a acetyl inh: inhibitors of PGC1a acetylation signal, primary screen, cell-based, U2OS, AlphaScreen, inhibitor mode. inhibition, % at 15.6 µM. AlphaScreen anti-acetyl-lysine; with virally co-expressed GCN5 acetyltransferase. 350,000 tested, 0.17% active;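 active = every replicate shows inhibition of at least 40%; inconclusive = mean inhibition at least 40% but some replicate below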;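 note: 0% = neutral control wells and 100% = positive control wells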
Env fusion inh: inhibitors of HIV-1 Env-driven cell-cell fusion, primary screen, HeLa-JRFL effector, CEM21 target cells, luciferase. inhibition, % at 12.3 µM. 360,000 tested, 1.1% active. AID 651610, 2012;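 active = mean replicate inhibition score of at least 50 and every replicate individually at or above 50; inconclusive = only one of the two criteria met; inactive = mean below 50 and not all replicates reaching 50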;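 note: 0% = plate neutral controls and 100% = maraviroc near 300 nM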
FN deposit inh: inhibitors of fibronectin matrix deposition, primary screen, AH1F cells, Alexa488-fibronectin fluorescence, plate reader. AH1F fibroblasts, overnight. inhibition, % at 12.6 µM. 350,000 tested, 0.086% active. AID 743247, 2014;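 active = mean inhibition across replicates of 30% or more, regardless of how many single replicates reach that level; inconclusive = mean under 30% yet at least half of replicates reach 30%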;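 note: positive control wells lacked labelled fibronectin entirely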
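Measured by – fluorescence 485/525 nm · System – AH1F fibroblast monolayer, labelled fibronectin deposition · Amount – 10000 cells per well · Buffer or medium – serum-reduced DMEM (2% serum) · Doses – single dose, pinned · Also added – fluorescent fibronectin at 24 nM final · Schedule – 1 h cell attachment, overnight exposure to compound and label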
EWS-Fli block: EWS/Fli-driven NR0B1 reporter inhibitors, primary screen, A673 cells, NR0B1 luciferase, luminescence, MLPCN library; viability-normalised; inhibition, % at 12.6 µM; 350,000 tested, 0.67% active; AID 651661, 2012;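 active = mean inhibition of at least 50% after viability correction, with every replicate also passing that limit; inconclusive = mean reaches 50% but only one of two replicates passes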;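 note: firefly luciferase signal divided by Alamar Blue viability fluorescence both relative to DMSO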
* = called active by the depositor; ? = inconclusive; / = no result shown; [ ] = dose if it differs, or a comment.

SMILES | PAX8 reporter | FGF22 binding | PGC1a acetyl inh | Env fusion inh | FN deposit inh | EWS-Fli block
CNC(=O)CCc1nc(-c2ccc(C(C)(C)C)cc2)no1 | / | / | -5.6 | / | / | /
O=C(O)C(=Cc1ccncc1)c1cccc2ccccc12 | 16.6 | 43.3* | -1.1 | -26.8 | -3.5 | 6.0
C[C@@H]1CN([C@@H](C)CO)S(=O)(=O)c2ccc(-c3ccccc3)cc2O[C@@H]1CN(C)Cc1ccncc1 | / | -0.3 | -6.7 | 11.9[16.7 µM] | -14.7 | -4.0
CC(C)(C)c1ccc(C(=O)CC(=O)c2cc(Cl)ccc2O)cc1 | / | / | 6.3 | 83.5* | / | /
COCC(=O)N1[C@H](C(=O)N2CCCCC2)[C@@H](CO)[C@@H]2Cn3c(ccc(C4=CCCCC4)c3=O)[C@@H]21 | -9.8 | 0.1 | / | / | / | 4.5
C[C@@H]1CN([C@H](C)CO)C(=O)c2cc(N(C)C)ccc2O[C@H]1CN(C)S(=O)(=O)c1cccs1 | 5.4 | 0.0 | 1.9 | 1.3[16.7 µM] | -1.9 | -7.0
O=C(C[C@H]1CC[C@H](NC(=O)Nc2ccc3c(c2)OCO3)[C@H](CO)O1)NCc1ccc(Cl)cc1 | -13.1 | 0.3 | 10.3 | 7.9[16.7 µM] | -9.8 | -1.5
C[C@H](CO)N1C[C@H](C)[C@H](CN(C)CC2CC2)Oc2cc(-c3ccccc3F)ccc2S1(=O)=O | / | 0.1 | -11.5 | -8.2[16.7 µM] | 5.4 | 4.7
C[C@H](CO)N1C[C@H](C)[C@@H](CN(C)Cc2ccccc2)Oc2ncc(C#CC3(O)CCCC3)cc2C1=O | / | -0.1 | 2.5 | 2.6[16.7 µM] | / | -1.4
N#Cc1ccc(-c2ccc3c(c2)[C@@H]2[C@@H](CCN2C(=O)c2ccccc2F)[C@@H](CO)N3)cc1 | -15.2 | 0.4 | 10.6 | / | 14.3 | 11.4
O=C(Nc1cccc(O)c1)c1ccc([N+](=O)[O-])cc1Cl | -53.5 | 43.2* | / | -10.7 | -1.0 | -26.5
Cn1cnc(S(=O)(=O)N2CC[C@@H]3[C@H]2c2cc(-c4cccc(F)c4)ccc2N[C@@H]3CO)c1 | -16.0 | -0.3 | -13.9 | / | -7.1 | -9.1
COc1cccc(C(=O)Nc2ccc3c(c2)OC[C@H](C)N(CC2CC2)C[C@@H](C)[C@@H](OC)CN(C)C3=O)c1 | / | -0.1 | 0.6 | / | 2.2 | 0.5
Cc1cc2cc(CN(Cc3ccco3)S(=O)(=O)c3c(C)ccc4nsnc34)c(=O)[nH]c2cc1C | / | / | 2.1 | 77.3* | / | /
C[C@H]1CCCCO[C@@H](CN(C)C(=O)Nc2ccc(C(F)(F)F)cc2)[C@@H](C)CN([C@@H](C)CO)C(=O)c2cc(NS(=O)(=O)c3ccccc3)ccc2O1 | 52.8 | -0.5 | -5.0 | 63.6*[16.7 µM] | -0.3 | 7.1
Cc1cc(N2CCN(C)CC2)nc2ccc(NC(=S)N3CCCCC3)cc12 | -44.7 | 0.4 | 1.8 | -4.4 | 2.5 | -4.6
O=C(Nc1cc(S(=O)(=O)N2CCCCC2)ccc1Cl)C1=NN(c2ccccc2)C(=O)CC1 | 12.0 | 0.0 | 1.6 | 1.0 | 2.7 | /
Nc1ccc2c(c1)C(=O)C(=O)c1ccccc1-2 | / | / | 106.9* | / | / | /
O=C(CSCc1nc2ccccc2[nH]1)Nc1ccc2ccccc2c1 | / | / | 10.3 | 70.6* | -12.5 | /
CSc1n[nH]c(NC(=O)c2c(-c3c(Cl)cccc3Cl)noc2C)n1 | 5.9 | -0.3 | 64.7* | -8.1 | 4.8 | 3.1
C[C@@H]1CCCCO[C@H](CN(C)Cc2ccc(C(F)(F)F)cc2)[C@H](C)CN([C@H](C)CO)C(=O)c2cc(NS(=O)(=O)c3ccc(Cl)cc3)ccc2O1 | 98.6* | -0.6 | -17.4 | ? | 3.0 | 11.1
Cc1nc2ccccc2c(=O)n1NC(=O)c1ccc([N+](=O)[O-])cc1 | 4.8 | 43.1* | -3.0 | -0.5 | 3.7 | 0.2
CCOC(=O)c1ccc(-n2[nH]c(-c3ccccc3)cc2=O)cc1 | / | / | 10.8 | 57.7* | / | /
C[C@H](CO)N1C[C@H](C)[C@@H](CN(C)C(=O)Nc2cccc3ccccc23)OCCCC[C@H](C)Oc2ccc(NS(=O)(=O)c3ccccc3)cc2C1=O | 33.4 | -0.7 | -19.8 | 32.4[16.7 µM] | -10.8 | 18.2
Cc1cccc(S(=O)(=O)N2C[C@H]3[C@@H](c4ccccc42)[C@@H](CO)N3C(=O)C2CC2)c1 | 3.6 | -0.2 | 0.1 | / | / | -2.9
O=C(Nc1nc(-c2ccccn2)cs1)c1ccc2c(c1)OCCO2 | -129.1 | 0.3 | 7.2 | -121.9 | 18.3 | -33.9
Cc1cc(NC(=O)CCCC(=O)NCc2ccccc2)no1 | 14.3 | 0.4 | / | -16.7 | -7.1 | -5.5
